The record followed here is ChEMBL document CHEMBL3272343, “Etodolic acid and related compounds. Chemistry and antiinflammatory actions of some potent di- and trisubstituted 1, 3, 4, 9-tetrahydropyrano[3, 4-b]indole-1-acetic acids” (J Med Chem, 1976).

Series [1] concerns Rattus norvegicus. The series can be described thus: Antiinflammatory activity in rat assessed as inhibition of adjuvant-induced arthritis administered for 9 days into foot pad 14 days after adjuvant challenge measured on day 22 by mercury displacement analysis. It counts as functional. The essentials: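 Oral dosing in groups of six rats with established adjuvant arthritis (Mycobacterium butyricum in mineral oil, injected into left hind foot pad). Treatment ran from day 14 to day 22 (9 po administrations). Injected-paw volume was measured by mercury displacement. A decrease of 0.5 ml or more counted as a therapeutic effect. ED50 was derived by probit analysis of responder counts. Maximum screening dose was 100 mg/kg.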

Series [2] concerns Rattus norvegicus. The series can be described thus: Antiinflammatory activity in rat assessed as inhibition of adjuvant-induced arthritis at 25 mg/kg administered for 9 days into foot pad 14 days after adjuvant challenge measured on day 22 by mercury displacement analysis. It counts as functional, organism-based. Details: dose 25 mg/kg. In short, it runs like this: (§1)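 Therapeutic test in groups of six rats with adjuvant arthritis (Mycobacterium butyricum in mineral oil, left hind foot pad). Oral treatment ran from day 14 to day 22 (9 po doses). Injected-paw volume was measured by mercury displacement. Rats whose paw shrank by 0.5 ml or more were scored as showing a therapeutic effect; smaller changes counted as negative.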

Series [3] is described as follows: Gastrointestinal toxicity in 8 hrs starved po dosed Charles River rat assessed as ulcerogenic effect after 18 hrs. It counts as organism-based. As to conditions: in vivo, read-out: UD50. The essentials:
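Acute ulcerogenicity in male Charles River rats (180–200 g), housed in individual cages and starved 8 hr before oral dosing. UD50 was calculated graphically.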

Series [4] is described as follows: Therapeutic index, ratio of UD50 for 8 hrs starved po dosed Charles River rat to ED50 for rat assessed as inhibition of adjuvant-induced arthritis. It counts as organism-based. As to conditions: in vivo, read-out: TI. In short, it runs like this: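 Ratio of UD50 to ED50. UD50 came from starved (8 hr) male Charles River rats dosed orally and was calculated graphically. ED50 came from the 9-dose oral adjuvant-arthritis therapeutic test (day 14–22, mercury-displacement paw volume, ≥0.5 ml decrease as responder) and was derived by probit analysis.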

In series [5] the test system is Rattus norvegicus. The series can be described thus: Antiinflammatory activity in po dosed rat assessed as inhibition of carrageenin-induced paw edema. It counts as functional. For orientation: The carrageenan paw model is a standard test of acute inflammation.
In series [6] the test system is Rattus norvegicus. Nature of the series: Antiinflammatory activity in rat assessed as inhibition of adjuvant-induced arthritis at 20 mg/kg administered for 9 days into foot pad 14 days after adjuvant challenge measured on day 22 by mercury displacement analysis. It counts as functional, organism-based. Details: dose 20 mg/kg. In short, it runs like this:
as §1

Series [7] deals with Rattus norvegicus. Nature of the series: Antiinflammatory activity in rat assessed as inhibition of adjuvant-induced arthritis at 50 mg/kg administered for 9 days into foot pad 14 days after adjuvant challenge measured on day 22 by mercury displacement analysis. Details: dose 50 mg/kg. It counts as functional, organism-based. In short, it runs like this: as §1

Each structure is given as a SMILES string. Calls of active or inactive are those of the source. The rule behind the calls is not given here.

Turning to `CCC1(CC(=O)O)OCCc2c1[nH]c1c(Cl)c(Cl)ccc21` (centres undefined), the ED50 in the series on Rattus norvegicus [1] worked out at 1.1 mg/kg. The same measure, in the same setting: the same measure for `CCC1(CC(=O)O)OCCc2c1[nH]c1c(C3CCCC3)cccc21` (centres undefined): more than 5 mg/kg. On to `CCCC1(CC(=O)O)OCCc2c1[nH]c1ccc(C)cc21` (centres undefined), for which the inhibition result with Rattus norvegicus [2] was “inactive”. On to `CCc1cccc2c3c([nH]c12)C(CC)(CC(=O)O)OCC3` (centres undefined) [ETODOLAC], for which the TD50 at 18 h in series [3] was 60 mg/kg. Also, in the series with Rattus norvegicus [1], the ED50 was found to be 0.7 mg/kg. Also, the selectivity ratio in series [4] worked out at 85. As for `CCC1(CC(=O)O)OCCc2c1[nH]c1cc(F)ccc21` (centres undefined), the ED50 in the series with Rattus norvegicus [1] was 3 mg/kg. `CCCC1(CC(=O)O)OCCc2c1[nH]c1c(C)c(Cl)ccc21` (centres undefined): in the series on Rattus norvegicus [1], the 50% effective dose (ED50) was found to be 3.4 mg/kg. Regarding `CCCc1cccc2c3c([nH]c12)C(CC)(CC(=O)O)OCC3` (centres undefined), the TD50 at 18 h in series [3] is 20 mg/kg. Moreover, the ED30 in the series with Rattus norvegicus [5] came to 10 mg/kg. Moreover, in the series with Rattus norvegicus [1], the ED50 was 0.4 mg/kg. In series [4], the selectivity ratio amounted to 50.

Consider `CCC1(CC(=O)O)OCCc2c1[nH]c1cccc(Cl)c21` (centres undefined), for which the ED50 with Rattus norvegicus [1] worked out at 7 mg/kg. On the same count and under the same terms, the same measure for `CCC1(CC(=O)O)OCCc2c1[nH]c1c(Cl)c(C)ccc21` (centres undefined): 4.1 mg/kg; for `CCCC1(CC(=O)O)OCCc2c1[nH]c1c(CC)cccc21` (centres undefined): 7.4 mg/kg. With `COc1ccc2c(c1)c(CC(=O)O)c(C)n2C(=O)c1ccc(Cl)cc1` [INDOMETHACIN], the TD50 at 18 h in series [3] was found to be 6 mg/kg. Further, the ED30 with Rattus norvegicus [5] is 1.3 mg/kg. Moreover, the ED50 in the series on Rattus norvegicus [1] turned out to be 0.2 mg/kg. The selectivity ratio in series [4] worked out at 30. With `CCCC1(CC(=O)O)OCCc2c1[nH]c1cc(OC)ccc21` (centres undefined), the inhibition entry in the series with Rattus norvegicus [2] was “inactive”. Consider `CCCCc1cccc2c3c([nH]c12)C(CC)(CC(=O)O)OCC3` (centres undefined), for which the inhibition result in the series on Rattus norvegicus [6] was “inactive”. In the case of `CCC1(CC(=O)O)OCCc2c1[nH]c1c(CC(C)C)cccc21` (centres undefined), the ED50 with Rattus norvegicus [1] worked out at 5 mg/kg. Turning to `CCC1(CC(=O)O)OCCc2c1[nH]c1c(C)cccc21` (centres undefined), in the series with Rattus norvegicus [1], the ED50 came to 4.3 mg/kg. Still for that read-out and setting: for `CCC1(CC(=O)O)OCCc2c1[nH]c1c(Cl)ccc(Cl)c21` (centres undefined) the value was 5.5 mg/kg.

On to `CCCc1cccc2c3c([nH]c12)C(CCC)(CC(=O)O)OCC3` (centres undefined), for which the ED50 with Rattus norvegicus [1] was found to be 6 mg/kg. On the same count and under the same terms, the same measure for `CCC1(CC(=O)O)OCCc2c1[nH]c1cc(C(F)(F)F)ccc21` (centres undefined): 1.2 mg/kg; for `CCC(C)c1cccc2c3c([nH]c12)C(CC)(CC(=O)O)OCC3` (centres undefined): 2.6 mg/kg; for `CCC1(CC(=O)O)OCCc2c1[nH]c1c(C)ccc(C)c21` (centres undefined): 3.2 mg/kg.

Turning to `CCC1(CC(=O)O)OCCc2c1[nH]c1ccc(Br)cc21` (centres undefined), the inhibition result with Rattus norvegicus [2] is “inactive”. Take `CCCCC1C(=O)N(c2ccccc2)N(c2ccccc2)C1=O` [PHENYLBUTAZONE]: the TD50 at 18 h in series [3] was 100 mg/kg. Further, the ED50 in the series with Rattus norvegicus [1] was determined as 5.4 mg/kg. As to `CCC1(CC(=O)O)OCCc2c1[nH]c1cc(Cl)ccc21` (centres undefined), the ED50 in the series on Rattus norvegicus [1] came out at 3.2 mg/kg. Still for that read-out and setting: the same measure for `CCC1(CC(=O)O)OCCc2c1[nH]c1c(C3CCCCC3)cccc21` (centres undefined): more than 10 mg/kg; for `CCC1(CC(=O)O)OCCc2c1[nH]c1c(C(C)(C)C)cccc21` (centres undefined): 1.9 mg/kg.

In the case of `CCCC1(CC(=O)O)OCCc2c1[nH]c1cccc(C)c21` (centres undefined), the ED50 with Rattus norvegicus [1] came out at 10 mg/kg. Regarding `CCC1(CC(=O)O)OCCc2c1[nH]c1ccc(F)cc21` (centres undefined), in the series with Rattus norvegicus [1], the ED50 was 5 mg/kg.

As to `CCC1(CC(=O)O)OCCc2c1[nH]c1c(C3CC3)cccc21` (centres undefined), the ED50 in the series on Rattus norvegicus [1] was 1 mg/kg.

In the case of `CCC1(CC(=O)O)OCCc2c1[nH]c1c(C(C)C)cccc21` (centres undefined), the ED50 with Rattus norvegicus [1] is 1.6 mg/kg. On the same count and under the same terms, for `CCC1(CC(=O)O)OCCc2c1[nH]c1c(Cl)cccc21` (centres undefined) the value was 2.4 mg/kg. On the same count and under the same terms, for `CCCC1(CC(=O)O)OCCc2c1[nH]c1cccc(Cl)c21` (centres undefined) the value was more than 25 mg/kg.

Consider `CCCC1(CC(=O)O)OCCc2c1[nH]c1cc(C)ccc21` (centres undefined), for which the inhibition entry in the series on Rattus norvegicus [7] is “inactive”. In the case of `CCCC1(CC(=O)O)OCCc2c1[nH]c1cc(Cl)ccc21` (centres undefined), the ED50 with Rattus norvegicus [1] stood at 3.7 mg/kg. Regarding `CCC1(CC(=O)O)OCCc2c1[nH]c1c(C)c(Cl)ccc21` (centres undefined), in series [3], the TD50 at 18 h amounted to 25 mg/kg. Further, in the series with Rattus norvegicus [5], the ED30 is 15 mg/kg. In the series on Rattus norvegicus [1], the ED50 was 0.6 mg/kg. The selectivity ratio in series [4] is 41. On to `CCC1(CC(=O)O)OCCc2c1[nH]c1cccc(C)c21` (centres undefined), for which the ED50 in the series on Rattus norvegicus [1] was determined as 11 mg/kg. Still for that read-out and setting: for `CCCC1(CC(=O)O)OCCc2c1[nH]c1c(C)cccc21` (centres undefined) the value was 11.8 mg/kg. Same read-out and setting: the same measure for `CCC1(CC(=O)O)OCCc2c1[nH]c1c(OC)ccc(OC)c21` (centres undefined): 100 mg/kg. As to `CCC1(CC(=O)O)OCCc2c1[nH]c1c(C)c(F)ccc21` (centres undefined), the TD50 at 18 h in series [3] was 26 mg/kg. Also, the ED30 in the series with Rattus norvegicus [5] came to 37 mg/kg. Moreover, the ED50 in the series on Rattus norvegicus [1] came out at 0.9 mg/kg. The selectivity ratio in series [4] was found to be 29. Consider `CCC1(CC(=O)O)OCCc2c1[nH]c1c(OC)cccc21` (centres undefined), for which the outcome in the series with Rattus norvegicus [2] was inactive.

What is called ED50 is the dose at which the effect has come halfway, by size or by number of responders.
